pEC50: −log10 of the molar value.

The species named for the first assay is Mus musculus. Description: Dose ratio in the presence and absence of the peripheral opioid antagonist in N-methyl-nalorphine in AA writhing mice.
Details: not given
Format: functional. Summed up: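 Acetic acid (0.6%, ip) writhing in male TFW mice; N-methylnalorphine 11.5 mg kg-1 ip 20 min before subcutaneous agonist. Writhes counted 5 min from 15 min post-irritant. Dose ratio taken as the shift between parallel regression lines with and without antagonist.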
In general terms: In writhing tests, fewer writhes than in controls are read as antinociception.
With `CC(=O)O.CCN(Cc1ccccc1F)C(=O)CNC(=O)[C@@H](CCCN=C(N)N)NC(=O)[C@@H](N)Cc1ccc(O)cc1`, the Ratio is reported as 8.
On the same count and under the same terms, next, `CC(=O)O.CCN(CCc1ccc(Br)cc1)C(=O)CNC(=O)[C@@H](CCCN=C(N)N)NC(=O)[C@H](Cc1ccc(O)cc1)N=C(N)N`: 1.5.
For `CC(=O)O.CCN(CCc1ccccc1[N+](=O)[O-])C(=O)CNC(=O)[C@@H](CCCN=C(N)N)NC(=O)[C@@H](N)Cc1ccc(O)cc1`, the Ratio is given as 6.4.
As for `CC(=O)O.CCN(Cc1ccc(F)cc1)C(=O)CNC(=O)[C@@H](CCCN=C(N)N)NC(=O)[C@@H](N)Cc1ccc(O)cc1`, the Ratio amounted to 3.9.
Consider `CC(=O)O.CCN(Cc1ccccc1[N+](=O)[O-])C(=O)CNC(=O)[C@@H](CCCN=C(N)N)NC(=O)[C@H](Cc1ccc(O)cc1)N=C(N)N`, for which the Ratio is given as 11.
`CC(=O)O.CCN(CCc1ccccc1F)C(=O)CNC(=O)[C@@H](CCCN=C(N)N)NC(=O)[C@H](Cc1ccc(O)cc1)N=C(N)N`: the Ratio stood at 9.8.

In the next assay the test system is Mus musculus. Description: Antinociceptive activity of perorally administered compound in phenyl-p-benzoquinone induced writhing mice. Format: functional. As to conditions: po. A digest of the protocol: (§1)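 Female CD1 mice, groups of five to six, dosed orally by blunt intragastric needle (10 mL kg-1) 30 min before ip phenyl-p-benzoquinone 2.5 mg kg-1. Abdominal constrictions/hind-limb extensions counted over 2.5 min starting 10 min after PBQ. ED50 = dose halving writhes versus vehicle, by linear regression.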
As usually defined, the ED50 is the midpoint of the dose-response relation. Turning to `CC(=O)O.CCN(CCc1ccccc1F)C(=O)CNC(=O)[C@@H](CCCN=C(N)N)NC(=O)[C@H](Cc1ccc(O)cc1)N=C(N)N`, the ED50 is roughly 50 mg/kg.

The species entered for a further assay is Cavia porcellus. The experiment in a line: Inhibition of electrically induced contractions on the guinea pig ileum. Format: functional. As to conditions: read-out: ED50 (the source's name). Summed up:
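Guinea pig ileum contractions evoked by coaxial stimulation at 0.1 Hz, 0.5-ms pulses, supramaximal voltage, recorded isometrically; dose-response curves built with 15-min washout between doses.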
For the compound `CC(=O)O.CCN(Cc1ccccc1F)C(=O)CNC(=O)[C@@H](CCCN=C(N)N)NC(=O)[C@@H](N)Cc1ccc(O)cc1`, the pEC50 was 6.49.
Turning to `CC(=O)O.CCN(CCc1ccc(Br)cc1)C(=O)CNC(=O)[C@@H](CCCN=C(N)N)NC(=O)[C@H](Cc1ccc(O)cc1)N=C(N)N`, the pEC50 is 6.67.
For `CC(=O)O.CCN(CCc1ccccc1[N+](=O)[O-])C(=O)CNC(=O)[C@@H](CCCN=C(N)N)NC(=O)[C@@H](N)Cc1ccc(O)cc1`, the pEC50 is 6.93.
As for `CC(=O)O.CCN(Cc1ccc(F)cc1)C(=O)CNC(=O)[C@@H](CCCN=C(N)N)NC(=O)[C@@H](N)Cc1ccc(O)cc1`, the pEC50 is 7.20.
On the same count and under the same terms, then `CC(=O)O.CCN(Cc1ccccc1[N+](=O)[O-])C(=O)CNC(=O)[C@@H](CCCN=C(N)N)NC(=O)[C@H](Cc1ccc(O)cc1)N=C(N)N`, with 6.61.
For `CC(=O)O.CCN(CCc1ccccc1F)C(=O)CNC(=O)[C@@H](CCCN=C(N)N)NC(=O)[C@H](Cc1ccc(O)cc1)N=C(N)N`, the pEC50 was 7.61.

A further assay relates to Rodentia sp. The experiment in a line: Antinociceptive activity in the hot plate test (central activity) in rodents, when compound administered subcutaneously at 10 mg. In kind it is functional.
Details: not given
Summed up:
(§2)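 Male CFLP mice, groups of five to six, placed on a copper surface held at 55 °C; latency to paw licking/shaking or jumping recorded, 30-s cut-off. Drug given subcutaneously at 10 mL kg-1. ED50 = dose doubling response latency versus vehicle, by parallel-line probit analysis.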
On the technique in general: In hot-plate and tail-flick tests a longer latency is read as antinociception.
What is called Inhibition is the share of the control response that was lost under treatment. Consider `CC(=O)O.CCN(CCc1ccc(Br)cc1)C(=O)CNC(=O)[C@@H](CCCN=C(N)N)NC(=O)[C@H](Cc1ccc(O)cc1)N=C(N)N`, for which the Inhibition was found to be 0%.

Another assay has as its system Rodentia sp. The experiment in a line: Antinociceptive activity in the hot plate test (central activity) in rodents, when compound administered subcutaneously at 20 mg. In kind it is functional.
Details: not given
A digest of the protocol:
as §2
With `CC(=O)O.CCN(CCc1ccccc1[N+](=O)[O-])C(=O)CNC(=O)[C@@H](CCCN=C(N)N)NC(=O)[C@@H](N)Cc1ccc(O)cc1`, the Inhibition was 0%.
For `CC(=O)O.CCN(Cc1ccc(F)cc1)C(=O)CNC(=O)[C@@H](CCCN=C(N)N)NC(=O)[C@@H](N)Cc1ccc(O)cc1`, the Inhibition is listed as 0%.

For another assay, the system named is Mus musculus. The experiment in a line: Antinociceptive activity of subcutaneously administered compound in phenyl-p-benzoquinone induced writhing mice. In kind it is functional. As to conditions: Mus musculus, sc; read-out: ED50. Summed up:
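Groups of five to six female CD1 mice given drug subcutaneously (10 mL kg-1) 30 min before ip phenyl-p-benzoquinone 2.5 mg kg-1. Writhes (abdominal constrictions/hind-limb extensions) counted over 2.5 min from 10 min post-PBQ. ED50, the dose giving 50% fewer writhes than vehicle, from linear regression.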
In the case of `CC(=O)O.CCN(Cc1ccccc1F)C(=O)CNC(=O)[C@@H](CCCN=C(N)N)NC(=O)[C@@H](N)Cc1ccc(O)cc1`, the ED50 turned out to be 31.1 mg/kg.
As for `CC(=O)O.CCN(CCc1ccc(Br)cc1)C(=O)CNC(=O)[C@@H](CCCN=C(N)N)NC(=O)[C@H](Cc1ccc(O)cc1)N=C(N)N`, the ED50 was 3.4 mg/kg.
Regarding `CC(=O)O.CCN(CCc1ccccc1[N+](=O)[O-])C(=O)CNC(=O)[C@@H](CCCN=C(N)N)NC(=O)[C@@H](N)Cc1ccc(O)cc1`, the ED50 is 31 mg/kg.
Regarding `CC(=O)O.CCN(Cc1ccc(F)cc1)C(=O)CNC(=O)[C@@H](CCCN=C(N)N)NC(=O)[C@@H](N)Cc1ccc(O)cc1`, the ED50 turned out to be 10.4 mg/kg.
Same read-out and setting: next, `CC(=O)O.CCN(Cc1ccccc1[N+](=O)[O-])C(=O)CNC(=O)[C@@H](CCCN=C(N)N)NC(=O)[C@H](Cc1ccc(O)cc1)N=C(N)N`: 4 mg/kg; `CC(=O)O.CCN(CCc1ccccc1F)C(=O)CNC(=O)[C@@H](CCCN=C(N)N)NC(=O)[C@H](Cc1ccc(O)cc1)N=C(N)N`: 0.9 mg/kg.

A further assay deals with Mus musculus. Description: Antinociceptive activity of perorally administered compound (50 mg) in phenyl-p-benzoquinone induced writhing mice. Format: functional.
Details: not given
A digest of the protocol: as §1
With `CC(=O)O.CCN(CCc1ccccc1[N+](=O)[O-])C(=O)CNC(=O)[C@@H](CCCN=C(N)N)NC(=O)[C@@H](N)Cc1ccc(O)cc1`, the Inhibition is listed as 0%.

Another assay relates to Mus musculus. Description: Antinociceptive activity of perorally administered compound (20 mg) in phenyl-p-benzoquinone induced writhing mice. In kind it is functional.
Details: not given
A digest of the protocol: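 Female CD1 mice (Charles River), groups of five to six, dosed orally by blunt intragastric needle (10 mL kg-1) 30 min before ip PBQ at 2.5 mg kg-1. Abdominal constrictions/hind-limb extensions were counted over 2.5 min starting 10 min after PBQ. ED50 is the dose halving writhes versus vehicle, estimated by linear regression.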
In the case of `CC(=O)O.CCN(CCc1ccc(Br)cc1)C(=O)CNC(=O)[C@@H](CCCN=C(N)N)NC(=O)[C@H](Cc1ccc(O)cc1)N=C(N)N`, the Inhibition was found to be 15%.
`CC(=O)O.CCN(Cc1ccccc1[N+](=O)[O-])C(=O)CNC(=O)[C@@H](CCCN=C(N)N)NC(=O)[C@H](Cc1ccc(O)cc1)N=C(N)N`: the Inhibition is recorded as 14%.

A further assay deals with Rodentia sp. Description: Antinociceptive activity in the hot plate test (central activity) in rodents, when compound administered subcutaneously at. Format: functional. As to conditions: sc. A digest of the protocol: (§3)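 Male CFLP mice (Hacking and Churchill), groups of five to six, dosed sc at 10 mL kg-1 and placed on a copper surface held at 55 °C. Signs of discomfort (paw licking/shaking, jumping) were scored, with a 30-s cut-off. ED50 is the dose doubling response latency versus vehicle, estimated by parallel-line probit analysis.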
Consider `CC(=O)O.CCN(CCc1ccccc1F)C(=O)CNC(=O)[C@@H](CCCN=C(N)N)NC(=O)[C@H](Cc1ccc(O)cc1)N=C(N)N`, for which the ED50 stood at 22.2 mg/kg.

Another assay has as its system Mus musculus. The experiment in a line: Antinociceptive activity in the hot plate test (central activity) in rodents, when compound administered subcutaneously at 50 mg. Format: functional.
Details: not given
A digest of the protocol: as §3
Compound `CC(=O)O.CCN(Cc1ccccc1F)C(=O)CNC(=O)[C@@H](CCCN=C(N)N)NC(=O)[C@@H](N)Cc1ccc(O)cc1` showed an Inhibition of 0%.
In turn, `CC(=O)O.CCN(Cc1ccccc1[N+](=O)[O-])C(=O)CNC(=O)[C@@H](CCCN=C(N)N)NC(=O)[C@H](Cc1ccc(O)cc1)N=C(N)N` registered an Inhibition of 0%.

The next assay relates to Mus musculus. Description: Antinociceptive activity of subcutaneously administered compound in acetic acid (AA) induced writhing mice. In kind it is functional. As to conditions: sc. Summed up: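 Male TFW mice, groups of five to six, given drug subcutaneously (10 mL kg-1), then ip acetic acid 0.6% at 25 mL kg-1. Writhes counted for 5 min beginning 15 min after acetic acid. ED50 = dose reducing writhes 50% versus vehicle, by linear regression.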
`CC(=O)O.CCN(Cc1ccccc1F)C(=O)CNC(=O)[C@@H](CCCN=C(N)N)NC(=O)[C@@H](N)Cc1ccc(O)cc1` returned an ED50 of 1.1 mg/kg.
For `CC(=O)O.CCN(CCc1ccc(Br)cc1)C(=O)CNC(=O)[C@@H](CCCN=C(N)N)NC(=O)[C@H](Cc1ccc(O)cc1)N=C(N)N`, the ED50 is 0.35 mg/kg.
Regarding `CC(=O)O.CCN(CCc1ccccc1[N+](=O)[O-])C(=O)CNC(=O)[C@@H](CCCN=C(N)N)NC(=O)[C@@H](N)Cc1ccc(O)cc1`, the ED50 came out at 2.7 mg/kg.
Turning to `CC(=O)O.CCN(Cc1ccc(F)cc1)C(=O)CNC(=O)[C@@H](CCCN=C(N)N)NC(=O)[C@@H](N)Cc1ccc(O)cc1`, the 50% effect level (ED50) was put at a dose of 0.09 mg/kg.
The same measure, in the same setting: then `CC(=O)O.CCN(Cc1ccccc1[N+](=O)[O-])C(=O)CNC(=O)[C@@H](CCCN=C(N)N)NC(=O)[C@H](Cc1ccc(O)cc1)N=C(N)N`, with 1.1 mg/kg; and `CC(=O)O.CCN(CCc1ccccc1F)C(=O)CNC(=O)[C@@H](CCCN=C(N)N)NC(=O)[C@H](Cc1ccc(O)cc1)N=C(N)N`, with 0.17 mg/kg.

The values above are taken from ChEMBL document CHEMBL1124464, “Peripherally acting enkephalin analogues. 2. Polar tri- and tetrapeptides” (1989).
